Test results reported in ChEMBL document CHEMBL1124072, “1,2,4-Trioxanes as potential antimalarial agents” (J Med Chem, 1988).
Converted amounts (≈) assume the structure as drawn.

What follows are molecules tested on Plasmodium falciparum (assay: In vitro EC50 against chloroquine susceptible Plasmodium falciparum by [3H]hypoxanthine incorporation).
Assay type: functional, organism-based
How it was run: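 Chloroquine-susceptible P. falciparum cultured in vitro and tested by the Desjardins method. Inhibition of parasite [3H]hypoxanthine uptake is the read-out. The value is the concentration (ng/mL) giving 50% inhibition of uptake.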

First: COC(=O)C[C@@]12CC[C@]3(OO1)C(C)(C)CCC[C@@]3(C)O2
Second: C[C@@H](O)C[C@@]12CC[C@]3(OO1)C(C)(C)CCC[C@@]3(C)O2
The IC50 of the first is 4.7-fold lower: 0.083 µg/mL (≈ 0.292 µM) for the first, 0.389 µg/mL (≈ 1.44 µM) for the second.

Compared with `C[C@@H](O)C[C@@]12C=C[C@]3(OO1)C(C)(C)CCC[C@@]3(C)O2`, `COC(=O)C[C@@]12C=C[C@]3(OO1)C(C)(C)CCC[C@@]3(C)O2` is 51-fold lower in IC50: 4.93 µg/mL (≈ 18.4 µM) for the first, 0.096 µg/mL (≈ 0.34 µM) for the second.

`C[C@H](C[C@@]12C=C[C@]3(OO1)C(C)(C)CCC[C@@]3(C)O2)OC(=O)c1ccccc1` and `CC(C[C@@]12C=C[C@]3(OO1)C(C)(C)CCC[C@@]3(C)O2)OC(=O)c1ccccc1` (stereo partly specified) are within 1.5-fold of each other in IC50: 0.789 µg/mL (≈ 2.12 µM) for the first, 0.733 µg/mL (≈ 1.97 µM) for the second.

`CC1(C)CCC[C@@]2(C)O[C@]3(C)C=C[C@]12OO3` and `CC1(C)CCC[C@@]2(C)O[C@]3(C)CC[C@]12OO3` cannot be ordered by IC50: greater than 1.2 µg/mL for the first, 1.35 µg/mL (≈ 5.97 µM) for the second.

Going from `CC(C[C@@]12CC[C@]3(OO1)C(C)(C)CCC[C@@]3(C)O2)OC(=O)c1ccccc1` (stereo partly specified) to `C[C@H](C[C@@]12CC[C@]3(OO1)C(C)(C)CCC[C@@]3(C)O2)OC(=O)c1ccccc1`, the IC50 rises from 0.0239 µg/mL (≈ 0.0638 µM) to 1.12 µg/mL (≈ 2.99 µM) (47-fold).

In the case of `C[C@@H]1CC[C@H]2[C@@H](C)C(=O)O[C@@H]3O[C@@]4(C)CC[C@@H]1[C@]32OO4` [ARTEMISININ], the IC50 is reported as 0.00113 µg/mL (≈ 0.004 µM).
